ChEMBL document CHEMBL3102831 (Bioorg Med Chem Lett, 2014)
Calls of active or inactive are those of the source. The calls are words filed in the database; no cut-off is given here.

Tests used:
HUVEC = test: Cytotoxicity against human HUVEC after 48 hrs by MTT assay; type: cell-based
HCT-116 [1] = test: Cytotoxicity against human HCT116 cells; type: functional, cell-based
[2] = Cytotoxicity against human COLO320DM cells; type: functional, cell-based; conditions: COLO 320DM
DNA [3] = test: Binding affinity to F32T oligonucleotide DNA assessed as change in melting temperature by FRET assay
HCT-116 [4] = test: Cytotoxicity against human HCT116 cells after 48 hrs by MTT assay; type: functional, cell-based; conditions: HCT-116, 48 h
[5] = Cytotoxicity against human SPCA2 cells after 48 hrs by MTT assay; type: functional, cell-based; conditions: SPCA2, 48 h
HeLa = test: Cytotoxicity against human HeLa cells after 48 hrs by MTT assay; type: functional, cell-based
CNE = test: Cytotoxicity against human CNE cells after 48 hrs by MTT assay; type: functional, cell-based
HepG2 = test: Cytotoxicity against human HepG2 cells after 48 hrs by MTT assay; type: functional, cell-based; conditions: HepG2, 48 h
HCT-116 [6] = test: Induction of apoptosis in human HCT116 cells assessed as activation of caspase 3 and 8 after 24 hrs by RT-PCR analysis; type: functional, cell-based
HCT-116 [7] = test: Cell cycle arrest in human HCT116 cells assessed as accumulation at S phase at 5 uM after 48 hrs using propidium iodide staining by FACS analysis (reference value: 36.84%); type: functional
HCT-116 [8] = test: Cell cycle arrest in human HCT116 cells assessed as accumulation at G2 phase at 5 uM after 48 hrs using propidium iodide staining by FACS analysis (reference value: 24.09%); type: functional
HCT-116 [9] = test: Induction of apoptosis in human HCT116 cells assessed as viable cells at 3 uM after 24 hrs using annexin V-FITC/propidium iodide by flow cytometry (reference value: 90%); type: functional; conditions: HCT-116, 24 h, read-out: Activity
HCT-116 [10] = test: Induction of apoptosis in human HCT116 cells assessed as necrotic cells at 3 uM after 24 hrs using annexin V-FITC/propidium iodide by flow cytometry (reference value: 2.8%); type: functional
HCT-116 [11] = test: Induction of apoptosis in human HCT116 cells assessed as change in mitochondrial membrane potential at 3 to 5 uM after 24 hrs by JC-1 staining; type: functional, cell-based
How it was run: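 HCT116 cells were exposed for 24 h at 3 and 5 µM, with untreated 24 h controls, then stained with JC-1. Monomer and J-aggregates were excited at 514 and 585 nm. Emission was collected at 515–545 nm (green) and 570–600 nm (red), and cells were imaged by fluorescence microscopy.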

HCT-116 [12] = test: Induction of apoptosis in human HCT116 cells assessed as apoptotic morphology at 3 to 5 uM after 24 hrs by Hoechst […] staining; type: functional, cell-based
How it was run: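 HCT116 cells were treated with compound at 3 and 5 µM for 24 h, alongside 24 h untreated controls. Cells were stained with Hoechst 33258 and examined by fluorescence microscopy. Bright blue nuclei from chromatin condensation and karyopyknosis were scored as apoptotic, and uniform light blue nuclei as live.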

DNA [13] = test: Binding affinity to calf thymus DNA at 1.5 x 10^-5 M by circular dichroism analysis; type: nucleic-acid assay; conditions: Bos taurus
How it was run: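 Circular dichroism spectra recorded on ct-DNA at 1.5 × 10^-4 M, alone and with compound at 1.5 × 10^-5 M. Spectra compared with and without compound.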

DNA [14] = test: Binding affinity to calf thymus DNA at compound and GelRed ratio 1:1 to 9:1 by fluorescence emission spectra analysis; type: nucleic-acid assay; conditions: Bos taurus
How it was run: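 Competitive displacement assay. GelRed was pre-incubated with ct-DNA for 30 min at [GelRed]/[DNA] = 1:10, then titrated with compound. Emission was read around 590 nm with 350 nm excitation. Quenching constant Kq was obtained by linear Stern–Volmer fitting.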

DNA [15] = test: Binding affinity to calf thymus DNA at DNA and compound ratio 1:1 to 6:1 by UV-vis absorption spectra analysis; type: nucleic-acid assay; conditions: Bos taurus
HCT-116 [16] = test: Induction of apoptosis in human HCT116 cells assessed as late apoptotic cells at 3 uM after 24 hrs using annexin V-FITC/propidium iodide by flow cytometry (reference value: 3.3%); type: functional
HCT-116 [17] = test: Induction of apoptosis in human HCT116 cells assessed as early apoptotic cells at 3 uM after 24 hrs using annexin V-FITC/propidium iodide by flow cytometry (reference value: 3.9%); type: functional
HCT-116 [18] = test: Induction of apoptosis in human HCT116 cells assessed as necrotic cells at 5 uM after 24 hrs using annexin V-FITC/propidium iodide by flow cytometry (reference value: 2.8%); type: functional
HCT-116 [19] = test: Induction of apoptosis in human HCT116 cells assessed as viable cells at 5 uM after 24 hrs using annexin V-FITC/propidium iodide by flow cytometry (reference value: 90%); type: functional; conditions: HCT-116, 24 h, read-out: Activity
HCT-116 [20] = test: Induction of apoptosis in human HCT116 cells assessed as late apoptotic cells at 5 uM after 24 hrs using annexin V-FITC/propidium iodide by flow cytometry (reference value: 3.3%); type: functional
HCT-116 [21] = test: Induction of apoptosis in human HCT116 cells assessed as early apoptotic cells at 5 uM after 24 hrs using annexin V-FITC/propidium iodide by flow cytometry (reference value: 3.9%); type: functional
HCT-116 [22] = test: Cell cycle arrest in human HCT116 cells assessed as accumulation at G1 phase at 3 uM after 48 hrs using propidium iodide staining by FACS analysis (reference value: 39.08%); type: functional
HCT-116 [23] = test: Cell cycle arrest in human HCT116 cells assessed as accumulation at S phase at 3 uM after 48 hrs using propidium iodide staining by FACS analysis (reference value: 36.84%); type: functional
HCT-116 [24] = test: Cell cycle arrest in human HCT116 cells assessed as accumulation at G1 phase at 5 uM after 48 hrs using propidium iodide staining by FACS analysis (reference value: 39.08%); type: functional
HCT-116 [25] = test: Cell cycle arrest in human HCT116 cells assessed as accumulation at G2 phase at 3 uM after 48 hrs using propidium iodide staining by FACS analysis (reference value: 24.09%); type: functional

Work on `O=C(O)c1cc(O)c2c(c1)C(=O)c1cccc(O)c1C2=O` [RHEIN] yielded an IC50 (HUVEC) of 89.7 µM, an IC50 (HCT-116 [1]) of 135 µM and an IC50 [2] of 62.5 µM. The ΔTm (DNA [3]) was 2 °C.
In the case of `CCOP(=O)(OCC)C(NC(=O)c1cc(O)c2c(c1)C(=O)c1cccc(O)c1C2=O)c1ccccc1Br` (stereo not drawn), the IC50 (HUVEC) is reported as > 100 µM, the IC50 (HCT-116 [4]) is reported as 48.9 µM and the IC50 [5] is reported as 85.5 µM. The IC50 (HeLa) was 79.6 µM, the IC50 (CNE) was 55.7 µM and the IC50 (HepG2) was 88.3 µM.
For `CCOP(=O)(OCC)C(NC(=O)c1cc(O)c2c(c1)C(=O)c1cccc(O)c1C2=O)c1cccc(OC)c1` (stereo not drawn), the Activity (HCT-116 [6]) was “Dose-dependent effect”, the Activity (HCT-116 [7]) was 32.44% and the Activity (HCT-116 [8]) was 17.9%. For the same compound, the viability at 3 µM (HCT-116 [9]) was 53%, the Activity (HCT-116 [10]) was 4% and the Activity (HCT-116 [11]) was “Active”. The Activity (HCT-116 [12]) was “Active”, the Activity (DNA [13]) was “Active” and the Kq (DNA [14]) was 1660. For the same compound, the Kb (DNA [15]) was 1.03 ×10⁴ /M, the IC50 (HUVEC) was > 100 µM and the IC50 (HCT-116 [4]) was 5.32 µM. For the same compound, the IC50 [5] was 28.3 µM, the IC50 (HeLa) was 19.3 µM and the IC50 (CNE) was 24.1 µM. For the same compound, the IC50 (HepG2) was 22.1 µM, the Activity (HCT-116 [16]) was 10.5% and the Activity (HCT-116 [17]) was 32.5%. For the same compound, the Activity (HCT-116 [18]) was 2.6%, the viability at 5 µM (HCT-116 [19]) was 57.5% and the Activity (HCT-116 [20]) was 6.5%. The Activity (HCT-116 [21]) was 33.5%, the Activity (HCT-116 [22]) was 45.26% and the Activity (HCT-116 [23]) was 34.66%. It also gave an Activity (HCT-116 [24]) of 49.67%, an Activity (HCT-116 [25]) of 20.09% and a ΔTm (DNA [3]) of 3.1 °C.
In the case of `CCOP(=O)(OCC)C(NC(=O)c1cc(O)c2c(c1)C(=O)c1cccc(O)c1C2=O)c1ccccc1` (stereo not drawn), the IC50 (HUVEC) is reported as > 100 µM, the IC50 (HCT-116 [4]) is reported as 17.8 µM and the IC50 [5] is reported as 27.4 µM. For the same compound, the IC50 (HeLa) was 38.2 µM, the IC50 (CNE) was 34.3 µM and the IC50 (HepG2) was 39.2 µM.
For `CCOP(=O)(OCC)C(NC(=O)c1cc(O)c2c(c1)C(=O)c1cccc(O)c1C2=O)c1ccc(OC)cc1` (stereo not drawn), the IC50 (HUVEC) was > 100 µM, the IC50 (HCT-116 [4]) was 22.1 µM and the IC50 [5] was 38.9 µM. For the same compound, the IC50 (HeLa) was 40.1 µM, the IC50 (CNE) was 42.9 µM and the IC50 (HepG2) was 44.4 µM.
With `CCOP(=O)(OCC)C(NC(=O)c1cc(O)c2c(c1)C(=O)c1cccc(O)c1C2=O)c1c2ccccc2cc2ccccc12` (stereo not drawn) the IC50 (HUVEC) was > 100 µM, the IC50 (HCT-116 [4]) was > 100 µM and the IC50 [5] was > 100 µM. The IC50 (HeLa) was > 100 µM, the IC50 (CNE) was > 100 µM and the IC50 (HepG2) was > 100 µM.
For `CCOP(=O)(OCC)C(NC(=O)c1cc(O)c2c(c1)C(=O)c1cccc(O)c1C2=O)c1cccc(F)c1` (stereo not drawn), the IC50 (HUVEC) was > 100 µM, the IC50 (HCT-116 [4]) was 16.7 µM and the IC50 [5] was 55.4 µM. The IC50 (HeLa) was 64.8 µM, the IC50 (CNE) was 49.2 µM and the IC50 (HepG2) was 56.8 µM.
With `CCOP(=O)(OCC)C(NC(=O)c1cc(O)c2c(c1)C(=O)c1cccc(O)c1C2=O)c1ccc(F)cc1` (stereo not drawn) the IC50 (HUVEC) was > 100 µM, the IC50 (HCT-116 [4]) was 57.8 µM and the IC50 [5] was 24.3 µM. For the same compound, the IC50 (HeLa) was 95.4 µM, the IC50 (CNE) was 34.6 µM and the IC50 (HepG2) was 59.4 µM.
With `CCOP(=O)(OCC)C(NC(=O)c1cc(O)c2c(c1)C(=O)c1cccc(O)c1C2=O)c1ccc(C)cc1` (stereo not drawn) the IC50 (HUVEC) was > 100 µM, the IC50 (HCT-116 [4]) was 54.3 µM and the IC50 [5] was 74.4 µM. For the same compound, the IC50 (HeLa) was 89 µM, the IC50 (CNE) was 79.4 µM and the IC50 (HepG2) was 77.9 µM.
